Experimental findings from PubChem BioAssay are described below.

Structures are written as SMILES. Active and inactive are the calls of the source.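 How the source made its calls, unless noted: active means potentiation averaged over duplicate wells exceeding buffer-only control mean by more than 3 SD; inactive means the rest.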

The nature of test [1]: nonspecific flux increase, KCNQ1-free cells – parental CHO cells, counter-screen for KCNQ1 potentiator project (AID 493006;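 active means duplicate-averaged activation above buffer control mean plus 5 SD of those controls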;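 on activation: fluorescence ratio of max minus min over baseline after K+ and Tl+ depolarization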). The settings on record: parental CHO-K1 cells, FluxOR thallium flux, at 10 µM; stronger effect = higher value. In outline: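 Material: parental CHO-K1 cells, FluxOR dye-loaded; Also added: Potassium/thallium depolarization pulse; Schedule: overnight 37 °C plating, 90 min dye, 20 min dark compound; Signal: kinetic FluxOR fluorescence, 10 s baseline, 110 s after stimulus.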
Background: The purpose of a counterscreen is to sort out artefacts and off-target activity.

Test [2] has as its target Potassium voltage-gated channel subfamily KQT member 1 (Homo sapiens) (UniProt P51787). The test is described as follows: enhancement of KCNQ1 channel thallium flux – FluxOR thallium flux, CHO cells, duplicates, confirmation (AID 493007).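 On outcome: cells depolarized by a potassium plus thallium sulfate stimulus after compound.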 The settings on record: KCNQ1 cell line, FluxOR thallium flux fluorescence, at 10 µM; stronger effect = higher value, % of reference activator effect, buffer zero. The method, boiled down: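 System: KCNQ1-expressing CHO cell line; technique: kinetic thallium influx fluorescence with FluxOR dye, 10 s baseline, 110 s post-stimulus; timing: dye 90 min then compound 20 min, both at room temperature; controls: buffer-only wells as 0% and R-L3 activator as 100%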

The target in test [3] is Potassium voltage-gated channel subfamily KQT member 2 (Rattus norvegicus) (UniProt O88943). Nature of the test: KCNQ2 thallium flux enhancement – KCNQ2-CHO-K1 cells, selectivity assay for KCNQ1 potentiator project (AID 493009;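 active means mean duplicate potentiation above the buffer control mean plus 5 SD of buffer wells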;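 further: assay conditions were tuned for KCNQ1 rather than KCNQ2 modulators; signal is max minus min fluorescence divided by baseline after thallium stimulus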). Particulars: FluxOR thallium flux fluorescence, at 10 µM; stronger effect = higher value, scaled: buffer 0, activator control 100.
Test [4] addresses Potassium voltage-gated channel subfamily KQT member 1 (Homo sapiens) (UniProt P51787). Nature of the test: KCNQ1 activators by electrophysiology – IonWorks patch clamp, KCNQ1-CHO cells, orthogonal assay for KCNQ1 potentiator project, confirmation (AID 493184;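 active means current rise at least 3 SD above the untreated control mean in each of two repeat wells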;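 on current potentiation: percent change of the same well's current before compound addition so 0% = no change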). The settings on record: automated patch clamp current, at 10 µM; stronger effect = higher value. In outline: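 Test system: KCNQ1-expressing CHO cells. Medium: pH 7.4 external bath. Probe or stimulus: voltage step from -90 mV holding to +40 mV, 2,000 ms. Compound: 10 µM final, single point. Detection: automated perforated-patch electrophysiology. Read-out: percent current increase versus pre-compound level. Repeats: two replicates.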
For orientation: Patch clamp records ionic current or voltage across a cell membrane.

Sequence of Potassium voltage-gated channel subfamily KQT member 1 (Homo sapiens) (P51787 whole entry, looked up): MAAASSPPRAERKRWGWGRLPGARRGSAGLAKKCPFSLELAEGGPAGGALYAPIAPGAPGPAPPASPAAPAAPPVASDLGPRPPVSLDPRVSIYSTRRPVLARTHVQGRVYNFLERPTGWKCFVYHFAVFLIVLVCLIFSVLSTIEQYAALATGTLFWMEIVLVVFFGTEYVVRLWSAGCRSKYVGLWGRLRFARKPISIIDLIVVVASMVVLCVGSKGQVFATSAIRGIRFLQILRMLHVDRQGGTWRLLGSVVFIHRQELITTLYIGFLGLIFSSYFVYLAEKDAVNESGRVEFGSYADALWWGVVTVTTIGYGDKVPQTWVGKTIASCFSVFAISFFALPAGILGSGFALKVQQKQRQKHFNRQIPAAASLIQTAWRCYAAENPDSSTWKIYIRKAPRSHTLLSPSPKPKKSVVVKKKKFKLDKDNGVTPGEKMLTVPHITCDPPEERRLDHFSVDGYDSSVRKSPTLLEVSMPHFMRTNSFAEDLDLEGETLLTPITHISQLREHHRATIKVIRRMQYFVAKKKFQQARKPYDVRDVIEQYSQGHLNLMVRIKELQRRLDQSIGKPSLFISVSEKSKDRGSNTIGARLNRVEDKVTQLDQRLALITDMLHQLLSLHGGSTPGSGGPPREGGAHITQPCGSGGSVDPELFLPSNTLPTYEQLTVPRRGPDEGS
Sequence of Potassium voltage-gated channel subfamily KQT member 2 (Rattus norvegicus) (O88943 whole entry, looked up): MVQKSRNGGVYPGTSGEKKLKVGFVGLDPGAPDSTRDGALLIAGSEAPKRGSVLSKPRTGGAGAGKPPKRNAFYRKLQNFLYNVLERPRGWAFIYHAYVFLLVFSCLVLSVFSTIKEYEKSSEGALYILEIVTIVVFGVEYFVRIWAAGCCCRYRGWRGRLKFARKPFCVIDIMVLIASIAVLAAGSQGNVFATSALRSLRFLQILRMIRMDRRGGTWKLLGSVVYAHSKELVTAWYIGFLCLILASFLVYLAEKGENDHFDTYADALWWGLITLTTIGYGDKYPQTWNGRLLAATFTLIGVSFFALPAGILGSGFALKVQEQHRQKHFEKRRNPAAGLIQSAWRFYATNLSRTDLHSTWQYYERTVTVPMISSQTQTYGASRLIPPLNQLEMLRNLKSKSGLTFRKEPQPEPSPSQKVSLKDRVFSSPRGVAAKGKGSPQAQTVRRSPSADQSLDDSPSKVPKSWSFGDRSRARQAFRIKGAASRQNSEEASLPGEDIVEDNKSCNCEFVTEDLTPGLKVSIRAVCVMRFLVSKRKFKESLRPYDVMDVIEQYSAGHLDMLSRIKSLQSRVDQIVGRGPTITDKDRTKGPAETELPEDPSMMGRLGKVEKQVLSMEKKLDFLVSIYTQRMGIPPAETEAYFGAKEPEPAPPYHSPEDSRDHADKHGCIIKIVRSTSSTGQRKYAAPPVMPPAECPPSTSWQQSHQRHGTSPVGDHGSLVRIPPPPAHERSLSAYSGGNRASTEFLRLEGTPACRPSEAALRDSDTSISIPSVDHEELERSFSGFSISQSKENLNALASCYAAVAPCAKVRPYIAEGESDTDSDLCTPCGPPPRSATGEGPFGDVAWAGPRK

Turning to `O=C(NC(=S)N1CCN(c2nc(-c3ccccc3)cs2)CC1)c1cncc(Br)c1`, the activation in test [1] was 384% (active). Further, the potentiation in test [2] was 223% (active); in test [3], 505% (active). Moreover, the result in test [4] was inactive.
`CC(/C=C1\SC(=S)N(NS(=O)(=O)c2ccccc2)C1=O)=C\c1ccccc1`: in test [1], the activation is 304% (active). The potentiation in test [2] was 157% (active); in test [3], 318% (active). The outcome in test [4] was inactive.
For `CCCCn1c(NS(=O)(=O)c2ccc(C)cc2)c(S(=O)(=O)c2ccccc2)c2nc3ccccc3nc21`, the outcome in test [1], in test [2], in test [3] and in test [4] was inactive.
Turning to `O=C(O)C(c1ccccc1)N1C(=O)/C(=C\c2ccc(-c3ccc(Br)cc3)o2)SC1=S` (stereo not drawn), the result in test [1] and in test [3] was inactive. In test [2], the potentiation is 17.5% (active). Besides, in test [4], the current potentiation is 15% (active).
With `O=C(Nc1ccc(Cl)cn1)c1cccc(S(=O)(=O)N2CCOCC2)c1`, the result in test [1], in test [2], in test [3] and in test [4] was inactive.
As to `Cc1ccc(C(C#N)c2ccc3c(C(F)(F)F)cc(C(F)(F)F)nc3n2)cc1` (stereo not drawn), the activation in test [1] is 150% (active). The figures for the potentiation in test [2] and in test [3] were 114% (active) and 222% (active), respectively. Besides, in test [4], the outcome was inactive.
Take `CC(Oc1ccc(Br)cc1)C(=O)N1CCC(C(N)=O)CC1` (stereo not drawn): the outcome in test [1], in test [2], in test [3] and in test [4] was inactive.
For `Cc1ccc(C(=O)Nc2nc(-c3ccccc3)c(-c3ccccc3)o2)cc1`, the activation in test [1] was 201% (active). In addition, the potentiation in test [2] was 92.5% (active); in test [3], 248% (active). Moreover, the outcome in test [4] was inactive.
As to `COc1ccccc1C(=O)NNC(=O)C(=O)NCc1ccccc1`, the activation in test [1] is 188% (active). Also, the potentiation is 59.5% (active) in test [2] and 218% (active) in test [3]. In addition, in test [4], the result was inactive.
For the compound `C=CCN(CC=C)C(=S)NC(=O)Cc1cccc2ccccc12`, the activation in test [1] is 210% (active). Besides, the potentiation in test [2] is 68.5% (active); in test [3], 245% (active). Besides, in test [4], the outcome was inactive.
In the case of `N#CC1(c2ccc(NC(=O)c3ccccc3F)cc2)CCCC1`, the result in test [1], in test [2], in test [3] and in test [4] was inactive.
For the compound `CCCCC(=O)N(c1ccc(OCC)cc1)C1C=CS(=O)(=O)C1` (stereo not drawn), the result in test [1], in test [2], in test [3] and in test [4] was inactive.
Turning to `CCCN(Cc1ccccc1)C(=S)NC(=O)c1ccccc1[N+](=O)[O-]`, in test [1], the activation is 430% (active). For the same compound, the potentiation was 177% (active) in test [2] and 452% (active) in test [3]. The outcome in test [4] was inactive.
Regarding `CCCCCNC(=O)Cn1c(=O)c2c(ncn2CC(C)C)n(Cc2ccccc2)c1=O`, the result in test [1], in test [2], in test [3] and in test [4] was inactive.
`S=c1nc(SCc2ccccc2)[nH]c2ccccc12`: in test [1], the activation is 458% (active). Also, the potentiation in test [2] was 320% (active); in test [3], 500% (active). Besides, the result in test [4] was inactive.
For `O=c1c2cc(Cl)cc(Cl)c2nc2n1CCC2`, the outcome in test [1], in test [2], in test [3] and in test [4] was inactive.
In the case of `Cc1ccc(S(=O)(=O)NN2C(=O)/C(=C/c3cccs3)SC2=S)cc1`, the activation in test [1] is 163% (active). The potentiation in test [2] is 22.5% (active); in test [3], 159% (active). Also, the outcome in test [4] was inactive.
The like results for `Oc1ccc(CN2CCCCC2)c2cccnc12` were, in that order, 170% (active), 47% (active), 144% (active) and “inactive”.
In the case of `COC(=O)c1ccc(/C=C/c2ccc3cccc(OC)c3n2)cc1`, the outcome in test [1], in test [2], in test [3] and in test [4] was inactive.
Regarding `CCOc1ccc2[nH]c(=O)c(CN(Cc3ccc(C)cc3)C(=O)N3CCCC3)cc2c1`, the result in test [1], in test [2], in test [3] and in test [4] was inactive.
In the case of `COc1ccc(CCN(C)CC(O)COc2c(C)ccc(C)c2C)cc1OC` (stereo not drawn), the outcome in test [1], in test [2], in test [3] and in test [4] was inactive.
`COc1ccc(C(=O)c2ccc(OC)c(N)c2)cc1N`: the activation in test [1] was 162% (active). Moreover, the potentiation in test [2] was 38.5% (active); in test [3] it was 178% (active). Also, the outcome in test [4] was inactive.
In the case of `O=C(O)c1ccc2c(c1)C(=O)N(Cc1ccccc1)C2=O`, the result in test [1], in test [2], in test [3] and in test [4] was inactive.
For `COc1cccc(C(=O)NC(=S)Nc2ccc3c4c(cccc24)CC3)c1`, the outcome in test [1], in test [3] and in test [4] was inactive. Moreover, the potentiation in test [2] is 25.5% (active).
Turning to `O=C(OCc1cccc([N+](=O)[O-])c1)c1ccncc1`, the outcome in test [1], in test [2], in test [3] and in test [4] was inactive.
`c1ccc2c(c1)CSc1sccc1C2=C1CCNCC1`: the result in test [1], in test [2], in test [3] and in test [4] was inactive.
As for `CCOC(=O)NC(=S)Nc1ccc(C(C)(C)C)cc1Br`, the activation in test [1] is 213% (active). Besides, the potentiation in test [2] is 123% (active); in test [3], 249% (active). The result in test [4] was inactive.
In the case of `OC(C#CCCN1CCCCC1)(c1ccccc1)c1ccccc1`, the outcome in test [1], in test [2], in test [3] and in test [4] was inactive.
Regarding `COC(=O)C1=C(C)NC(C)=C(C(=O)OC)C1c1ccccc1[N+](=O)[O-]`, the outcome in test [1], in test [2], in test [3] and in test [4] was inactive.
Turning to `CCCCN(CCCC)C(=S)N/N=C/c1c(C)[nH]n(-c2ccccc2)c1=O`, in test [1], the activation is 198% (active). For the same compound, the potentiation in test [2] is 123% (active); in test [3], 239% (active). Moreover, the outcome in test [4] was inactive.
With `FC(F)(F)c1cc(N2CCNCC2)c2ccccc2n1`, the outcome in test [1], in test [2], in test [3] and in test [4] was inactive.
`S=c1[nH]nc(CSc2nc3ccccc3s2)n1C1CCCCC1`: the activation in test [1] was 142% (active). The potentiation in test [2] is 31% (active); in test [3], 147% (active). Also, the outcome in test [4] was inactive.
